Source: PubChem BioAssay
A selection: hits, their analogues and other compounds. The true share with any hit is near 3.6%.
RAM network inh = yeast RAM network inhibition. S. cerevisiae dse1pr::URA3 reporter, 5-FOA growth OD615, 2 d; analog-sensitive cbk1-as2 kinase mutant strain. inhibition, % at 50 µM. 190,000 tested, 1.8% active. AID 868;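 active = inhibition above a set limit, 3 SD over mean compound inhibition, cut at about 8.4% in these data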;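 also: 0% = DMSO-only wells with no growth and 100% = 10 µM 1-NA-PP1 full growth; inhibition rescues growth on 5-FOA so higher OD means more RAM inhibition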
Yeast lifespan up = extends the lifespan of yeast | inhibition of the nicotinamide effect, % at 10 µM | 130,000 tested, 0.68% active | AID 775 | S. cerevisiae growth with nicotinamide, OD615; deaD strain in restrictive glucose medium;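 active = inhibition above a set limit, placed 3 SD over the median of all compounds, cut at about 26% in these data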;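 also: 0% = nicotinamide-treated wells and 100% = cells grown without nicotinamide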
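Test system: DeaD-strain S. cerevisiae / Buffer or medium: restrictive glucose medium / Also added: nicotinamide 1.5 mM / Doses: one concentration, 10 µM, DMSO 0.25% / Schedule: 48 h at 30 °C / Signal: OD615 measurement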
Measles CPE = protection of cells from measles virus. Measles virus-infected cells, CPE protection, absorbance. protection (pct of control), % at 4 µM. 140,000 tested, 1.5% active; in the data active = protection mostly above about 24%, no sharp cut-off; inactive = mostly below about 26%
Phagocytosis inh = blocks phagocytosis by macrophages. J774A.1 macrophage IgG-bead phagocytosis, imaging. inhibition, % at 5 µM. 110,000 tested, 0.07% active;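 active = inhibition above the mean of the plate negative controls plus 5 SD, cut at about 13% in these data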;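 also: phagocytic index as fraction of beads internalized from green versus red external bead signal; plate controls were DMSO negative control for no effect and cytochalasin-D positive control for full effect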
Yeast growth inh = reduces growth of yeast BB579 in restrictive medium; 140,000 tested, 0.51% active; S. cerevisiae BB579 growth, OD615, 48 h; inhibition, % at 10 µM; AID 804;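 active = inhibition above a set limit, 3 SD over the mean compound inhibition, cut at about 44% in these data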
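Test system: DeaD yeast strain BB579 / Buffer or medium: restrictive glucose-based CSMM-D medium / Doses: single 10 µM dose / Schedule: 4 h cell preincubation, 48 h compound exposure, 30 °C humidified / Technique: culture absorbance at 615 nm / Controls: amphotericin B positive control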
Numbers without * were called inactive; / = not tested or not shown.

SMILES	RAM network inh	Yeast lifespan up	Measles CPE	Phagocytosis inh	Yeast growth inh
O=C(c1ccccc1)c1nc2ccccc2n(CCCn2c(=O)c(C(=O)c3ccccc3)nc3ccccc32)c1=O	9.6*	-12.1	11.7	-0.4	-41.8
Clc1ccc(-c2nnnn2-c2ccc(Cl)c(Cl)c2)cc1Cl	0.1	-9.5	38.1	-0.9	-27.9
CC1(C)C(c2ccccc2)=[N+]([O-])C2(CCCCC2=O)N1O (stereo not given)	-0.4	/	21.2	/	-13.5
COc1ccccc1N1CCN(C(=O)COc2cc(C)cc(C)c2)CC1	2.3	/	/	/	/
CCN(CC)CCOc1ncnc2c1oc1ccccc12	0.6	-13.8	5.1	-0.2	0.1
CCOc1ccc(N/N=C(/C#N)C(N)=O)cc1	-0.6	-7.9	10.5	/	96.8*
CCCCc1ccc(NS(=O)(=O)c2cccs2)cc1	-1.5	-22.3	34.1	0.9	58.2*
COC(=O)c1sccc1NC(=O)/C=C/c1c(Cl)cccc1Cl	6.4	-2.5	43.2	/	-37.9
Cc1ccc(S(=O)(=O)c2c(C)cc(C)nc2Cl)cc1	-0.6	-15.6	5.6	-0.2	6.7
CCOC(=O)CS(=O)(=O)c1nc(-c2ccccc2)cc(C(F)(F)F)n1	-1.6	/	5.8	-0.7	-45.2
O=C(O)CCC(=O)NNC(=O)c1cccc(Br)c1	0.4	7.4	59.1*	-11.8	-30.9
Cc1ccc(S(=O)(=O)Nc2ccccc2/C=N/c2nc3ccccc3n2C)cc1	0.2	31.0*	27.3	-4.9	-34.6
CC(=O)c1ccc(NC(=O)COC(=O)CCC(=O)c2cccs2)cc1	2.3	-5.4	/	-12.7	-30.8
O=C(COc1ccccc1CNCc1ccccc1)Nc1ccccc1	2.1	3.5	8.7	-0.4	-38.7
CCn1c(CNC(=O)Cc2ccc(OC)cc2)nnc1SCC(=O)c1ccccc1	0.9	/	/	/	/
O=C(NNC1=Nc2cccc3cccc1c23)c1ccccc1Br	5.2	38.4*	5.8	-13.1	-34.9
O=C(NCCCN1CCc2ccccc2C1)C1CCN(S(=O)(=O)N2CCC3(CC2)OCCO3)CC1	1.7	/	/	/	/
Cc1ccccc1COC(=O)c1nn(-c2ccccc2)nc1N	9.4*	/	/	/	/
CCOC(=O)c1c(/N=C/C2=C(O)CC(C)(C)CC2=O)sc(C)c1C	5.6	-1.1	52.0*	/	-33.8
COC(=O)c1sccc1NC(=O)CSc1cccc(Cl)c1Cl	8.7*	-12.9	15.6	/	-50.5
Cc1cc(C(C)(C)C)oc1C(=O)N(CC(=O)NC1CCCC1)Cc1ccccc1Cl	0.6	-19.3	15.3	-0.2	-50.2
CCOC(=O)c1c(NC(=O)CSc2nc3ccccc3o2)sc(C)c1C	6.9	-3.4	3.9	-0.1	-55.4
COc1ccc(/C=N/OCC(=O)NCC(C)C)c(OC)c1	0.5	/	/	/	/
COc1ccccc1-n1nnnc1SCc1cc2c(cc1Br)OCO2	9.5*	5.6	3.0	2.5	-62.5
Cc1cccc(C)c1OCC(O)Cn1nnc2ccccc21 (stereo not given)	1.1	-11.3	1.3	/	-39.6
SMILES	RAM network inh	Yeast lifespan up	Measles CPE	Phagocytosis inh	Yeast growth inh
Cc1ccc(-c2nc(N)sc2-c2ccccc2)cc1C	-1.3	-5.8	3.5	-3.6	78.6*
Nc1nc2sc3c(c2c(=O)s1)CCCC3	-1.5	-20.9	3.6	-0.9	52.8*
COc1ccccc1C(CCNS(=O)(=O)c1ccc(C)cc1)c1ccco1 (stereo not given)	10.0*	0.0	16.4	-8.4	-14.5
CC(C)(C)OC(=O)[C@H](Cc1ccccc1)NC(=O)c1nc[nH]c1C(=O)NC1CCN(C(=O)OC(C)(C)C)CC1	4.5	/	/	/	/
CCCCOc1ccc(/C(O)=C2/C(=O)C(=O)N(Cc3cccnc3)C2c2ccncc2)c(C)c1 (stereo not given)	0.8	1.4	6.7	-1.2	-24.4
CCC1CCC(C(=O)NC(CCSC)C(=O)NCCN(CC(C)C)CC(C)C)CC1 (stereo not given)	1.1	/	/	/	/
CCOc1ccc2nc(NCCCNS(=O)(=O)c3ccccc3)c(C#N)cc2c1	9.7*	-9.4	14.7	-2.7	-22.6
CNC(=S)N(CCc1ccc(S(N)(=O)=O)cc1)C1CC(=O)N(c2ccccc2F)C1=O (stereo not given)	9.4*	/	/	/	/
CC(Sc1nncs1)C(=O)NCC(=O)Nc1ccc(F)c(F)c1F (stereo not given)	2.1	/	/	/	/
O=C(Nc1ccccc1)C(=O)Nc1ccccn1	2.1	-18.6	26.5*	/	-47.0
CC(/C=C1\SC(=O)N(CC(=O)Nc2ccc(O)cc2)C1=O)=C\c1ccccc1	5.6	-1.1	29.9	/	-46.4
